Assay [1] concerns the target T1, Free fatty acid receptor 1 (Homo sapiens, UniProt O14842). Nature of the assay: Agonist potency at human GPR40 expressed in CHO cells relative to standard by luciferase reporter gene assay. Type of assay: functional, cell-based.
The target of assay [2] is T1, Free fatty acid receptor 1. Nature of the assay: Agonist potency at human GPR40 expressed in CHO cells. Type of assay: functional, cell-based. Summed up:
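Ten-point dose–response in CHO cells stably expressing human GPR40. Receptor activation was read out by a Gal4/Elk1/luciferase reporter gene. Potency was taken from the curve and reported as pEC50.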

The source of these data is ChEMBL document CHEMBL1146132, “Synthesis and activity of small molecule GPR40 agonists” (Bioorg Med Chem Lett, 2006).

Structures are written as SMILES. Where only a bound is given, the exact number is not on record here.

T1 sequence (O14842 whole entry): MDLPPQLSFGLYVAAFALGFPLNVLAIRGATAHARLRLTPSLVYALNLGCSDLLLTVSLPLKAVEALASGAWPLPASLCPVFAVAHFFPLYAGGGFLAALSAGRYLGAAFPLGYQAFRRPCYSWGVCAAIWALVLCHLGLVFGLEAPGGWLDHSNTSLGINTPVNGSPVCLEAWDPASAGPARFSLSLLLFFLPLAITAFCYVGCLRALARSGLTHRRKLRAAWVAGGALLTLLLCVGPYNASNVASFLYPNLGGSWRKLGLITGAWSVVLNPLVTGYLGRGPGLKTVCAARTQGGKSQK

On to `Cc1nc(-c2ccc(C(F)(F)F)cc2)sc1CNc1ccc([C@H]2C[C@@H]2C(=O)O)cc1` (stereo in doubt; 14B) [listing 1 of 2 here], for which the %max in assay [1] amounted to 89%.
For `O=C(O)CSc1ccc(NCc2cccc(Oc3ccccc3)c2)cc1`, the EC50 in assay [2] was 324 nM. The %max in assay [1] amounted to 84%.
Turning to `Cc1nc(-c2ccc(C(F)(F)F)cc2)sc1CNc1ccc([C@H]2C[C@@H]2C(N)=O)cc1`, the EC50 in assay [2] is 4.47 nM. This compound returned a %max in assay [1] of 80%.
On to `Cc1nc(-c2ccc(C(F)(F)F)cc2)sc1CNc1ccc([C@H]2C[C@@H]2C(=O)NC(C)C)cc1` (stereo in doubt; 24B) [listing 1 of 2 here], for which, in assay [2], the EC50 is 11 nM.
In assay [2], `Cc1nc(-c2ccc(C(F)(F)F)cc2)sc1CNc1ccc(CCC(N)=O)cc1` showed an EC50 of 12.9 nM. Also, the %max in assay [1] was 88%.
For the compound `Cc1nc(-c2ccc(C(F)(F)F)cc2)sc1CNc1ccc([C@H]2C[C@@H]2C(=O)NC2CCNC2)cc1` (some centres not stated), the midpoint of the response in assay [2], the EC50, lay at 204 nM. In assay [1], this compound gave a %max of 52%.
As for `Cc1nc(-c2ccc(C(F)(F)F)cc2)sc1CNc1ccc([C@H]2C[C@@H]2C(=O)NC2CCC2)cc1`, the midpoint of the response in assay [2], the EC50, lay at 9.12 nM. Further, in assay [1], the %max came to 55%.
Consider `O=C(O)c1ccc(NCc2cccc(Oc3ccccc3)c2)cc1`, for which the EC50 in assay [2] is > 10000 nM. In assay [1], the %max came to 86%.
Consider `CC(C)(Oc1ccc(NCc2cccc(Oc3ccccc3)c2)cc1)C(=O)O`, for which the EC50 in assay [2] is > 10000 nM. This compound registered a %max in assay [1] of 14%.
Regarding `O=C(O)Cc1ccc(NCc2cccc(Oc3ccccc3)c2)cc1`, the EC50 in assay [2] is > 10000 nM. This compound also registered a %max in assay [1] of 36%.
As for `Cc1nc(-c2ccc(C(F)(F)F)cc2)sc1CNc1ccc(C(=O)O)cc1`, the EC50 in assay [2] was > 10000 nM. For the same compound, the %max in assay [1] stood at 10%.
Regarding `Cc1nc(-c2ccc(C(F)(F)F)cc2)sc1CNc1ccc([C@H]2C[C@@H]2C(=O)NC(C)C)cc1` (stereo in doubt; 22B) [listing 1 of 2 here], in assay [2], the EC50 is 14.1 nM.
`Cc1nc(-c2ccc(C(F)(F)F)cc2)sc1CNc1ccc([C@H]2C[C@@H]2C(=O)NC(C)C)cc1` (stereo in doubt; 22B) [listing 2 of 2 here] had a %max in assay [1] of 69%.
`CC(CC(=O)O)c1ccc(NCc2cccc(Oc3ccccc3)c2)cc1` (configuration not stated) had an EC50 in assay [2] of 126 nM. In assay [1], this compound displayed a %max of 83%.
In assay [2], `CNC(=O)CCc1ccc(NCc2cccc(Oc3ccccc3)c2)cc1` gave an EC50 of 49 nM. The %max in assay [1] worked out at 67%.
On the same counts, the results for `CC(C)NC(=O)CCc1ccc(NCc2cccc(Oc3ccccc3)c2)cc1` are 39.8 nM and 66%.
`Cc1nc(-c2ccc(C(F)(F)F)cc2)sc1CNc1ccc(OCC(=O)O)cc1` had an EC50 in assay [2] of 288 nM. In assay [1], this compound had a %max of 100%.
On to `Cc1nc(-c2ccc(C(F)(F)F)cc2)sc1CNc1ccc([C@H]2C[C@@H]2C(=O)O)cc1` (stereo in doubt; 10B) [listing 1 of 2 here], for which the midpoint of the response in assay [2], the EC50, lay at 2.45 nM.
On to `O=C(O)COc1ccc(NCc2cccc(Oc3ccccc3)c2)cc1`, for which, in assay [2], the EC50 is 2040 nM. Also, the %max in assay [1] came to 84%.
As to `Cc1nc(-c2ccc(C(F)(F)F)cc2)sc1CNc1ccc(CCCC(=O)O)cc1`, the EC50 in assay [2] was > 10000 nM. For the same compound, the %max in assay [1] is 44%.
On the same counts, the results for `O=C(O)CCc1ccc(NCc2cccc(Oc3ccccc3)c2)cc1` [GW9508] are 64.6 nM and 86%.
As to `O=C(O)[C@H]1C[C@@H]1c1ccc(NCc2cccc(Oc3ccccc3)c2)cc1` (stereo in doubt; 14A) [listing 1 of 2 here], a half-maximal effect in assay [2] (EC50) was put at 12.3 nM.
In the case of `CC(C)NC(=O)[C@H]1C[C@@H]1c1ccc(NCc2cccc(Oc3ccccc3)c2)cc1`, a half-maximal response in assay [2] (EC50) required 12.6 nM. This compound had a %max in assay [1] of 62%.
As for `Cc1nc(-c2ccc(C(F)(F)F)cc2)sc1CNc1ccc(CC(=O)O)cc1`, the EC50 in assay [2] was > 10000 nM. The same compound came in with a %max in assay [1] of 18%.
Compound `O=C(O)[C@@H]1C[C@H]1c1ccc(NCc2cccc(Oc3ccccc3)c2)cc1` gave an EC50 in assay [2] of 562 nM. The %max in assay [1] was determined as 64%.
On the same counts, the results for `CN(C)C(=O)CCc1ccc(NCc2cccc(Oc3ccccc3)c2)cc1` are 174 nM and 50%.
In assay [1], `Cc1nc(-c2ccc(C(F)(F)F)cc2)sc1CNc1ccc([C@H]2C[C@@H]2C(=O)O)cc1` (stereo in doubt; 10B) [listing 2 of 2 here] gave a %max of 81%.
As to `Cc1nc(-c2ccc(C(F)(F)F)cc2)sc1CNc1ccc(C(C)CC(=O)O)cc1` (configuration not stated), the EC50 in assay [2] was 58.9 nM. The same compound gave a %max in assay [1] of 109%.
On the same counts, the results for `O=C(O)CCCc1ccc(NCc2cccc(Oc3ccccc3)c2)cc1` are 1120 nM and 59%.
`O=C(O)/C=C/c1ccc(NCc2cccc(Oc3ccccc3)c2)cc1` had an EC50 in assay [2] of 145 nM. In assay [1], this compound showed a %max of 76%.
Compound `Cc1nc(-c2ccc(C(F)(F)F)cc2)sc1CNc1ccc([C@H]2C[C@@H]2C(=O)N[C@H](C)c2ccccc2)cc1` showed a concentration for a half-maximal effect (EC50) in assay [2] of 53.7 nM. In assay [1], this compound displayed a %max of 42%.
For `O=C(NO)[C@H]1C[C@@H]1c1ccc(NCc2cccc(Oc3ccccc3)c2)cc1`, the concentration for a half-maximal effect (EC50) in assay [2] is 14.8 nM. In assay [1], this compound had a %max of 90%.
For `O=C(O)[C@H]1C[C@@H]1c1ccc(NCc2cccc(Oc3ccccc3)c2)cc1` (stereo in doubt; 10A) [listing 1 of 2 here], in assay [1], the %max is 72%.
Consider `CC(Cc1ccc(NCc2cccc(Oc3ccccc3)c2)cc1)C(=O)O` (configuration not stated), for which, in assay [2], the EC50 was 100 nM. In assay [1], the %max was 70%.
`Cc1nc(-c2ccc(C(F)(F)F)cc2)sc1CNc1ccc([C@H]2C[C@@H]2C(=O)NO)cc1` gave an EC50 in assay [2] of 6.92 nM. This compound also registered a %max in assay [1] of 78%.
In assay [2], `O=C(CCc1ccc(NCc2cccc(Oc3ccccc3)c2)cc1)N1CCCC1` had an EC50 of 115 nM. The %max in assay [1] was found to be 46%.
On to `Cc1nc(-c2ccc(C(F)(F)F)cc2)sc1CNc1ccc(CCC(=O)O)cc1`, for which the EC50 in assay [2] was 67.6 nM. This compound also came in with a %max in assay [1] of 108%.
Take `Cc1nc(-c2ccc(C(F)(F)F)cc2)sc1CNc1ccc(CC(C)C(=O)O)cc1` (configuration not stated): in assay [2], the response was half-maximal at 355 nM (EC50). In assay [1], the %max is 100%.
`Cc1nc(-c2ccc(C(F)(F)F)cc2)sc1CNc1ccc([C@H]2C[C@@H]2C(=O)O)cc1` (stereo in doubt; 14B) [listing 2 of 2 here]: in assay [2], the concentration for a half-maximal effect (EC50) was 4.9 nM.
Regarding `Cc1nc(-c2ccc(C(F)(F)F)cc2)sc1CNc1ccc(CCC(=O)NC(C)C)cc1`, the EC50 in assay [2] was 100 nM. Also, the %max in assay [1] came out at 84%.
Regarding `O=C(O)[C@H]1C[C@@H]1c1ccc(NCc2cccc(Oc3ccccc3)c2)cc1` (stereo in doubt; 14A) [listing 2 of 2 here], the %max in assay [1] is 88%.
`Cc1nc(-c2ccc(C(F)(F)F)cc2)sc1CNc1ccc(/C=C/C(=O)O)cc1` gave an EC50 in assay [2] of 36.3 nM. Also, the %max in assay [1] turned out to be 95%.
In turn, `Cc1nc(-c2ccc(C(F)(F)F)cc2)sc1CNc1ccc([C@@H]2C[C@@H]2C(=O)O)cc1` gave an EC50 in assay [2] of 302 nM. In assay [1], this compound displayed a %max of 68%.
In turn, `Cc1nc(-c2ccc(C(F)(F)F)cc2)sc1CNc1ccc([C@H]2C[C@@H]2C(=O)NC(C)C)cc1` (stereo in doubt; 24B) [listing 2 of 2 here] displayed a %max in assay [1] of 71%.
`Cc1nc(-c2ccc(C(F)(F)F)cc2)sc1CNc1ccc([C@H]2C[C@@H]2C(=O)N(C)C)cc1` showed an EC50 in assay [2] of 66.1 nM. In assay [1], the %max is 49%.
Consider `NC(=O)CCc1ccc(NCc2cccc(Oc3ccccc3)c2)cc1`, for which the EC50 in assay [2] was 51.3 nM. Besides, in assay [1], the %max is 68%.
`O=C(O)[C@H]1C[C@@H]1c1ccc(NCc2cccc(Oc3ccccc3)c2)cc1` (stereo in doubt; 10A) [listing 2 of 2 here] showed an EC50 in assay [2] of 13.5 nM.
